Assay results: ChEMBL document CHEMBL3352487, “Synthesis, antibacterial activity, and biological evaluation of formyl hydroxyamino derivatives as novel potent peptide deformylase inhibitors against drug-resistant bacteria” (Eur J Med Chem, 2014)
Converted amounts (≈) assume the structure as drawn.

Experiments:
Escherichia coli [1] = assay: Antimicrobial activity against Escherichia coli isolate 1 after 24 hrs by broth microdilution method; format: functional; conditions: isolate 1, 24 h
How it was run: (§1)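 Broth microdilution following NCCLS M7-A4; ATCC strains and clinical isolates from a provincial hospital.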

Escherichia coli [2] = assay: Antimicrobial activity against Escherichia coli isolate 3 after 24 hrs by broth microdilution method; format: functional; conditions: isolate 3, 24 h; how it was run: as §1
Escherichia coli [3] = assay: Antimicrobial activity against Escherichia coli isolate 2 after 24 hrs by broth microdilution method; format: functional; conditions: isolate 2, 24 h; how it was run: as §1
Staphylococcus aureus [4] = assay: Antimicrobial activity against Staphylococcus aureus isolate 934334 after 24 hrs by broth microdilution method; format: functional; conditions: isolate 934334, 24 h; how it was run: as §1
Staphylococcus aureus [5] = assay: Antimicrobial activity against Staphylococcus aureus isolate NEQAS 4026 after 24 hrs by broth microdilution method; format: functional; conditions: isolate NEQAS 4026, 24 h; how it was run: as §1
[6] = Solubility of the compound in artificial intestinal juice measured every 2 hrs for 12 hrs by HPLC analysis; format: physicochemical; conditions: simulated gi fluid
Streptococcus pneumoniae [7] = assay: Antimicrobial activity against Streptococcus pneumoniae ERY2 after 24 hrs by broth microdilution method; format: functional; conditions: ERY2, 24 h; how it was run: as §1
Staphylococcus aureus [8] = assay: Antimicrobial activity against Staphylococcus aureus isolate OGA833 after 24 hrs by broth microdilution method; format: functional; conditions: isolate OGA833, 24 h; how it was run: as §1
Staphylococcus aureus [9] = assay: Antimicrobial activity against Staphylococcus aureus OXFORD after 24 hrs by broth microdilution method; format: functional
How it was run: (§2)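 Broth microdilution following NCCLS M7-A4, using ATCC strains and clinical isolates from a provincial hospital.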

[10] = AUC (0 to infinity) in Sprague-Dawley rat at 25 mg/kg, po; format: ADME, organism-based; set-up: dose 25 mg/kg, route oral, time infinity; conditions: plasma
[11] = Half life in Sprague-Dawley rat at 25 mg/kg, po; format: ADME, organism-based; set-up: dose 25 mg/kg, route oral; conditions: in vivo
Staphylococcus aureus [12] = assay: Antimicrobial activity against Staphylococcus aureus MRSA08-12 in peritonitis mouse model administered intravenously as single dose; format: functional; conditions: MRSA08-12, iv
Staphylococcus aureus [13] = assay: Antimicrobial activity against Staphylococcus aureus MRSA08-12 in peritonitis mouse model assessed as mortality of host at 5 mg/kg, iv as single dose relative to control; format: functional
How it was run: (§3)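 Outbred KM mice (20–25 g) infected i.p. with a 90–100% lethal dose (5 × 10^7 CFU/mL) in 0.5 mL brain heart infusion broth with 5% mucin. Single i.v. dose of 1.25–20 mg/kg in 20% DMSO, 0.1 mL. Ten mice per dose; daily monitoring for 14 days; ED50 from cumulative mortality by Bliss's method.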

Staphylococcus aureus [14] = assay: Antimicrobial activity against methicillin-susceptible Staphylococcus aureus after 24 hrs by broth microdilution method; format: functional; how it was run: as §1
Haemophilus influenzae [15] = assay: Antimicrobial activity against Haemophilus influenzae H128 after 24 hrs by broth microdilution method; format: functional; conditions: H128, 24 h; how it was run: as §1
hERG (KCNH2) = hERG (KCNH2) (Homo sapiens, UniProt Q12809); assay: Inhibition of human ERG at 10 uM
Chain of hERG (KCNH2) (Q12809 whole entry): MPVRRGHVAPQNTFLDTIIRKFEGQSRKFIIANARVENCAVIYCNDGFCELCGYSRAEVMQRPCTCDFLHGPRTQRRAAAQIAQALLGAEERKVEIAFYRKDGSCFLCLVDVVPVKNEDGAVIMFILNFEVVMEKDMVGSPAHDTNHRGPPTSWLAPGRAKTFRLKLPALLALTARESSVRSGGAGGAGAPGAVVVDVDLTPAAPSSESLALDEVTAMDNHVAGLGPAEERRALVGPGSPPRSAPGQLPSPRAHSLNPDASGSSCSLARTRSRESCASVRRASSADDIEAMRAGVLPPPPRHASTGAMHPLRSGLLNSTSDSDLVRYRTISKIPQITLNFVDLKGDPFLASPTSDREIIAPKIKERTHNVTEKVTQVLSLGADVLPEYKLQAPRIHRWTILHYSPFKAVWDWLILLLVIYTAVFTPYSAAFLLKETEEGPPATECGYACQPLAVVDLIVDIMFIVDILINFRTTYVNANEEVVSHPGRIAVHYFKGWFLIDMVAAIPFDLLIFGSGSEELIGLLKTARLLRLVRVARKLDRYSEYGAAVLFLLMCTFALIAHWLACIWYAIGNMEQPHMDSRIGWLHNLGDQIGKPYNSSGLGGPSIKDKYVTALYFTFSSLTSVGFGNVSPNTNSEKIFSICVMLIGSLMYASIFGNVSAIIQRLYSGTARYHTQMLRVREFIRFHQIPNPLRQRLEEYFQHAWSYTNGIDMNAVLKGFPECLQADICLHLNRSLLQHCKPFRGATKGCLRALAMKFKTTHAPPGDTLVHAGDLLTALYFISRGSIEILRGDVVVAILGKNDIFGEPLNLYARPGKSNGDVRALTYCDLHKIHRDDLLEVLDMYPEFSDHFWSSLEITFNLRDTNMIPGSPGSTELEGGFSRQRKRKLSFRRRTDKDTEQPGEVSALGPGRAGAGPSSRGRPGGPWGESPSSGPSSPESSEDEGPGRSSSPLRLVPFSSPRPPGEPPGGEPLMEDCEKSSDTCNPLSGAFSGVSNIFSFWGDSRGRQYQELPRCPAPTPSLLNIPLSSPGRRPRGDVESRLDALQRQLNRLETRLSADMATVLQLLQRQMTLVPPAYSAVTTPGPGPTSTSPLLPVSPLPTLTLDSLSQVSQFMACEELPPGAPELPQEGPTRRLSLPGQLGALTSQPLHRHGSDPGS

Staphylococcus aureus [16] = assay: Antimicrobial activity against methicillin-resistant Staphylococcus aureus after 24 hrs by broth microdilution method; format: functional; how it was run: as §2
Streptococcus pneumoniae [17] = assay: Antimicrobial activity against Streptococcus pneumoniae 1629 after 24 hrs by broth microdilution method; format: functional; conditions: Streptococcus pneumoniae, 1629, 24 h; how it was run: as §1
Mus musculus [18] = assay: Acute toxicity in KM mouse assessed as heart abnormality at 250 mg/kg, iv measured for 14 days by necropsy; format: organism-based; set-up: dose 250 mg/kg, route intravenous; conditions: in vivo, 336 h
How it was run: (§4)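 Outbred KM mice (SPF, 20–25 g; nine male, ten female) given a single tail-vein injection of 100 or 250 mg/kg in PBS pH 6.5 with 20% DMSO over about 60 s. Behaviour, weight, coat colour, anal temperature, food and water intake, and urine and stool weight followed for 14 days. On day 14, gross necropsy of skin, lungs, heart, liver, kidneys and spleen.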

Staphylococcus aureus [19] = assay: Antimicrobial activity against Staphylococcus aureus ATCC 29213 after 24 hrs by broth microdilution method; format: functional; conditions: ATCC 29213, 24 h; how it was run: as §1
Staphylococcus aureus [20] = assay: Antimicrobial activity against Staphylococcus aureus isolate 306 after 24 hrs by broth microdilution method; format: functional; conditions: isolate 306, 24 h; how it was run: as §1
Staphylococcus aureus [21] = assay: Antimicrobial activity against Staphylococcus aureus isolate RN1024 after 24 hrs by broth microdilution method; format: functional; conditions: isolate RN1024, 24 h; how it was run: as §2
Staphylococcus aureus [22] = assay: Antimicrobial activity against Staphylococcus aureus isolate CARTER 37 after 24 hrs by broth microdilution method; format: functional; conditions: isolate CARTER 37, 24 h; how it was run: as §2
[23] = Clearance in Sprague-Dawley rat at 5 mg/kg, iv; format: ADME, organism-based; set-up: dose 5 mg/kg, route intravenous; conditions: in vivo
Streptococcus pyogenes = assay: Antimicrobial activity against Streptococcus pyogenes 1308007P after 24 hrs by broth microdilution method; format: functional; how it was run: as §1
Staphylococcus aureus [24] = assay: Antimicrobial activity against Staphylococcus aureus MRSA08-12 in peritonitis mouse model assessed as mortality of host at 1.25 mg/kg, iv as single dose relative to control; format: functional; how it was run: as §3
[25] = Mean residence time (0 to t) in Sprague-Dawley rat at 25 mg/kg, po; format: ADME, organism-based; set-up: dose 25 mg/kg, route oral; conditions: in vivo
Streptococcus pneumoniae [26] = assay: Antimicrobial activity against Streptococcus pneumoniae N1387 after 24 hrs by broth microdilution method; format: functional; conditions: N1387, 24 h; how it was run: as §1
Staphylococcus aureus [27] = assay: Antimicrobial activity against Staphylococcus aureus isolate 934335 after 24 hrs by broth microdilution method; format: functional; conditions: isolate 934335, 24 h; how it was run: as §1
Staphylococcus aureus [28] = assay: Antimicrobial activity against Staphylococcus aureus isolate RUSSELL after 24 hrs by broth microdilution method; format: functional; how it was run: as §2
Enterococcus faecium = assay: Antimicrobial activity against Enterococcus faecium X7501 after 24 hrs by broth microdilution method; format: functional; conditions: X7501, 24 h; how it was run: as §1
[29] = Half life in Sprague-Dawley rat at 5 mg/kg, iv; format: ADME, organism-based; set-up: dose 5 mg/kg, route intravenous; conditions: in vivo
[30] = Volume of distribution at steady state in Sprague-Dawley rat at 5 mg/kg, iv; format: ADME, organism-based; set-up: dose 5 mg/kg, route intravenous; conditions: in vivo, read-out: Vdss
Staphylococcus aureus [31] = assay: Antimicrobial activity against Staphylococcus aureus isolate SWEETING after 24 hrs by broth microdilution method; format: functional; how it was run: as §2
Staphylococcus aureus [32] = assay: Antimicrobial activity against Staphylococcus aureus isolate A53 after 24 hrs by broth microdilution method; format: functional; conditions: isolate A53, 24 h; how it was run: as §2
Staphylococcus aureus [33] = assay: Antimicrobial activity against Staphylococcus aureus isolate 934324 after 24 hrs by broth microdilution method; format: functional; conditions: isolate 934324, 24 h; how it was run: as §1
[34] = Stability of the compound in artificial intestinal juice measured every 2 hrs for 12 hrs by HPLC analysis; format: physicochemical; conditions: simulated gi fluid
Staphylococcus aureus [35] = assay: Antimicrobial activity against Staphylococcus aureus isolate 929003 after 24 hrs by broth microdilution method; format: functional; conditions: isolate 929003, 24 h; how it was run: as §1
Haemophilus influenzae [36] = assay: Antimicrobial activity against Haemophilus influenzae Q1 after 24 hrs by broth microdilution method; format: functional; conditions: Q1, 24 h; how it was run: as §1
Staphylococcus aureus [37] = assay: Antimicrobial activity against Staphylococcus aureus after 24 hrs by broth microdilution method; format: functional; how it was run: as §1
Staphylococcus aureus [38] = assay: Antimicrobial activity against Staphylococcus aureus isolate CL 938 after 24 hrs by broth microdilution method; format: functional; conditions: isolate CL 938, 24 h; how it was run: as §1
Mus musculus [39] = assay: Acute toxicity in KM mouse assessed as abnormal behaviour at 100 mg/kg, iv measured for 14 days; format: organism-based; set-up: dose 100 mg/kg, route intravenous; conditions: in vivo, 336 h; how it was run: as §4
[40] = Fraction unbound in CD1 mouse plasma at 2 uM by equilibrium dialysis; format: ADME, cell-free
How it was run: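 Pooled CD-1 mouse plasma spiked to 2 µM final, equilibrium dialysis in triplicate against 100 mM PBS pH 7.4, 4 h at 37 °C with rotation; matrix-matched samples acetonitrile-precipitated, LC-MS/MS with internal standards. Unbound = free/total ×100; recovery = (free+total)/pre-dialysis ×100.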

For `CCCC[C@H](CN(O)C=O)C(=O)N1CC=C[C@H]1C(=O)Nc1ccc(F)c[n+]1[O-]`, the MIC (Escherichia coli [1]) was > 64 µg/mL, the MIC (Escherichia coli [2]) was 64 µg/mL (≈ 162 µM) and the MIC (Escherichia coli [3]) was 64 µg/mL (≈ 162 µM). The MIC (Staphylococcus aureus [4]) was 1 µg/mL (≈ 2.54 µM), the MIC (Staphylococcus aureus [5]) was 1 µg/mL (≈ 2.54 µM) and the solubility [6] was “soluble”. For the same molecule, the MIC (Streptococcus pneumoniae [7]) was 1 µg/mL (≈ 2.54 µM), the MIC (Staphylococcus aureus [8]) was 0.5 µg/mL (≈ 1.27 µM) and the MIC (Staphylococcus aureus [9]) was 0.5 µg/mL (≈ 1.27 µM). For the same molecule, the AUC(0-inf) [10] was 3390 ng·h/mL, the half-life [11] was 1.82 h and the ED50 (Staphylococcus aureus [12]) was 6.25 mg/kg. It also gave a mortality at 5 mg/kg (Staphylococcus aureus [13]) of 60%, an MIC (Staphylococcus aureus [14]) of 1 µg/mL (≈ 2.54 µM) and an MIC (Haemophilus influenzae [15]) of 2 µg/mL (≈ 5.07 µM). The inhibition at 10 µM (hERG (KCNH2)) was 6.71%, the MIC (Staphylococcus aureus [16]) was 0.5 µg/mL (≈ 1.27 µM) and the MIC (Streptococcus pneumoniae [17]) was 1 µg/mL (≈ 2.54 µM). The Activity (Mus musculus [18]) was “Non-toxic”, the MIC (Staphylococcus aureus [19]) was 1 µg/mL (≈ 2.54 µM) and the MIC (Staphylococcus aureus [20]) was 2 µg/mL (≈ 5.07 µM). It also gave an MIC (Staphylococcus aureus [21]) of 0.5 µg/mL (≈ 1.27 µM), an MIC (Staphylococcus aureus [22]) of 0.5 µg/mL (≈ 1.27 µM) and a clearance [23] of 46.8 mL/min/kg. The MIC (Streptococcus pyogenes) was 2 µg/mL (≈ 5.07 µM), the mortality at 1.25 mg/kg (Staphylococcus aureus [24]) was 100% and the MRT last [25] was 2.34 h. It also gave an MIC (Streptococcus pneumoniae [26]) of 0.5 µg/mL (≈ 1.27 µM), an MIC (Staphylococcus aureus [27]) of 0.25 µg/mL (≈ 0.634 µM) and an MIC (Staphylococcus aureus [28]) of 0.5 µg/mL (≈ 1.27 µM). The MIC (Enterococcus faecium) was 2 µg/mL (≈ 5.07 µM), the half-life [29] was 1.17 h and the Vd [30] was 1.72 L/kg. It also gave an MIC (Staphylococcus aureus [31]) of 0.125 µg/mL (≈ 0.317 µM), an MIC (Staphylococcus aureus [32]) of 0.5 µg/mL (≈ 1.27 µM) and an MIC (Staphylococcus aureus [33]) of 1 µg/mL (≈ 2.54 µM). The Stability [34] was “Stable”, the MIC (Staphylococcus aureus [35]) was 2 µg/mL (≈ 5.07 µM) and the MIC (Haemophilus influenzae [36]) was 1 µg/mL (≈ 2.54 µM). The MIC (Staphylococcus aureus [37]) was 0.5 µg/mL (≈ 1.27 µM), the MIC (Staphylococcus aureus [38]) was 1 µg/mL (≈ 2.54 µM) and the Activity (Mus musculus [39]) was “Non-toxic”. The fraction unbound at 2 µM [40] was 0.467.
